Source: ChEMBL document CHEMBL2093137, “WHO-TDR NTD Screening”
≈ marks a conversion by molar mass, not a printed value.

How the values were obtained:
[1] = WHO-TDR: Cytotoxicity; type: toxicity, cell-based; conditions: human, MRC5 cells
[2] = test system: Plasmodium falciparum K1; assay: WHO-TDR: Malaria; type: functional, organism-based, Homo sapiens; conditions: Erythrocyte
How it was run: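 Antiplasmodial potency, expressed as IC50, was measured in a whole-organism assay on intra-erythrocytic Plasmodium falciparum K1 in human red blood cells. The screened library held 10,000 diverse compounds from Life Chemicals.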

[3] = test system: Trypanosoma cruzi; assay: WHO-TDR: Chagas disease; type: functional, organism-based, Homo sapiens; conditions: MRC5
How it was run: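 Following previously published standard procedures, with a reference drug as positive control, a whole-organism assay was run on Trypanosoma cruzi Tulahuen CL2 beta-galactosidase strain amastigotes inside MRC-5SV2 human lung fibroblast host cells. The 10,000 compounds tested formed a diverse Life Chemicals library filtered for drug-likeness and reactive groups. Results are expressed as IC50 for antiparasitic potency.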

[4] = test system: Trypanosoma brucei brucei; assay: WHO-TDR: Human African Trypanosomiasis (HAT); type: functional, organism-based; conditions: Squib-427
How it was run: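 Antiparasitic potency is reported as IC50. The screen covered 10,000 compounds from a diverse Life Chemicals library, filtered for drug-likeness and reactive groups, tested on whole bloodstream-form Trypanosoma brucei of the Squib 427 strain.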

[5] = test system: Leishmania infantum; assay: WHO-TDR: Leishmaniasis; type: functional, organism-based, Mus musculus; conditions: Macrophage
How it was run: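 Antiparasitic potency, reported as IC50, was measured against intracellular Leishmania infantum amastigotes. The parasite strain was MHOM/MA(BE)/67, and murine peritoneal macrophages served as host cells for the screen of a 10,000-compound diverse library from Life Chemicals.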

[6] = test system: Schistosoma mansoni; assay: WHO-TDR: Schistosomiasis; type: functional; design: concentration or dose not given beside the values
How it was run: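 Activity appears as percent inhibition and as IC50. The underlying screen tested a diverse library of 10,000 compounds, supplied by Life Chemicals, on whole larval and/or adult worms of the Puerto Rican strain of Schistosoma mansoni.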

[7] = test system: Brugia malayi; assay: (§1) WHO-TDR: Lymphatic Filariasis; type: functional; design: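 tested at 10 µM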
How it was run: (§2)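 Following previously published standard procedures, compounds were tested on whole Brugia malayi microfilariae, with reference drugs as positive controls. They came from a diverse Life Chemicals collection of 10,000 compounds filtered for drug-likeness and reactive groups. Results appear as percent inhibition and as IC50.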

[8] = test system: Brugia malayi; assay: as §1; type: functional, organism-based; how it was run: as §2
[9] = test system: Brugia malayi; assay: as §1; type: functional; design: concentration or dose not given beside the values; how it was run: as §2; remark: listed apart in the source
[10] = test system: Onchocerca lienalis; assay: (§3) WHO-TDR: Onchocerciasis; type: functional; design: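 at 12.5 µM on microfilariae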
How it was run: (§4)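 Following previously published standard procedures, with reference drugs as positive controls, a diverse Life Chemicals library was tested on whole Onchocerca ochengi or Onchocerca lienalis microfilariae. The library held 10,000 compounds filtered for drug-likeness and reactive groups. Activity is recorded both as percent inhibition and as IC50.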

[11] = test system: Onchocerca ochengi; assay: as §3; type: functional; design: concentration or dose not given beside the values; how it was run: as §4;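 also: at 12.5 µM on microfilariae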

SMILES | IC50 [1] | IC50 [2] | IC50 [3] | IC50 [4] | IC50 [5] | % Inhibition [6] | % Inhibition [7] | IC50 [8] | % Inhibition [9] | % Inhibition [10] | % Inhibition [11]
O=C(Nc1nc2c(F)cc(F)cc2s1)c1nc2ccccc2s1 | > 10.4 µg/mL | > 10.4 µg/mL | > 10.4 µg/mL | > 11.1 µg/mL | > 10.4 µg/mL | 0% | 100% | 3.27 µM | 50% | – | –
CCOc1cccc2sc(Nc3nc4ccc5sc(C)nc5c4s3)nc12 | > 12 µg/mL | > 12 µg/mL | > 12 µg/mL | > 12 µg/mL | > 12 µg/mL | 0% | 100% | 4.49 µM | 50% | – | –
O=C(Nc1nnc(-c2ccc3c(c2)CCCC3)o1)c1cc(Cl)sc1Cl | > 11.8 µg/mL | > 11.8 µg/mL | 3.88 µg/mL (≈ 9.83 µM) | 3.79 µg/mL (≈ 9.63 µM) | 6.13 µg/mL (≈ 15.5 µM) | 0% | 100% | 4.49 µM | 50% | – | –
CCOC(=O)c1sc(Nc2nc3c(F)cccc3s2)nc1C | > 10.1 µg/mL | > 10.1 µg/mL | > 10.1 µg/mL | > 10.1 µg/mL | 6.9 µg/mL (≈ 20.4 µM) | 0% | 100% | 4.99 µM | 50% | – | –
COc1cccc(C(=O)Nc2nnc(-c3ccc4c(c3)CCCC4)o2)c1 | > 10.5 µg/mL | > 10.5 µg/mL | > 10.5 µg/mL | > 11.2 µg/mL | 3.31 µg/mL (≈ 9.49 µM) | 25% | 100% | 2.18 µM | 50% | – | –
CC(C)N1CCc2c(sc(NC(=O)c3sc4ccccc4c3Cl)c2C(N)=O)C1 | 4.25 µg/mL (≈ 9.8 µM) | > 14.1 µg/mL | 0.552 µg/mL (≈ 1.27 µM) | 2.02 µg/mL (≈ 4.65 µM) | 0.457 µg/mL (≈ 1.05 µM) | 0% | 33.33% | – | 0% | 0% | –
COc1cccc2sc(Nc3nnc(-c4cccs4)o3)nc12 | 1.83 µg/mL (≈ 5.54 µM) | 1.25 µg/mL (≈ 3.78 µM) | 0.313 µg/mL (≈ 0.947 µM) | 0.346 µg/mL (≈ 1.05 µM) | 3.17 µg/mL (≈ 9.6 µM) | 0% | 100% | 5.09 µM | 50% | – | –
CC(C)N1CCc2c(sc(NC(=O)COc3ccc(Cl)cc3Cl)c2C(N)=O)C1 | 3.18 µg/mL (≈ 7.19 µM) | 3.35 µg/mL (≈ 7.57 µM) | 0.595 µg/mL (≈ 1.35 µM) | 4.6 µg/mL (≈ 10.4 µM) | 0.465 µg/mL (≈ 1.05 µM) | 0% | 33.33% | – | 0% | 20% | –
CCOC(=O)c1c(NC(=O)c2cccc(C(F)(F)F)c2)sc2c1CCN(C)C2 | > 13.5 µg/mL | > 13.5 µg/mL | 4.8 µg/mL (≈ 11.6 µM) | 0.341 µg/mL (≈ 0.826 µM) | 4.84 µg/mL (≈ 11.7 µM) | 0% | 33.33% | – | 0% | 0% | –
CCOC(=O)c1c(NC(=O)c2sc3ccccc3c2Cl)sc2c1CCN(C)C2 | 3.6 µg/mL (≈ 8.29 µM) | > 14.1 µg/mL | 0.568 µg/mL (≈ 1.31 µM) | 1.95 µg/mL (≈ 4.49 µM) | 4.58 µg/mL (≈ 10.5 µM) | 0% | 33.33% | – | 33.33% | 0% | –
CCC(=O)c1c(NC(=O)c2ccc(C)cc2)sc2c1CCN(CC)C2 | > 11.8 µg/mL | 1.87 µg/mL (≈ 5.24 µM) | 0.479 µg/mL (≈ 1.34 µM) | 0.321 µg/mL (≈ 0.9 µM) | 2.32 µg/mL (≈ 6.51 µM) | 0% | 33.33% | – | 33.33% | 0% | –
CN1CCc2c(sc(NC(=O)C3COc4ccccc4O3)c2-c2nc3ccccc3s2)C1 (stereo not given) | 5.39 µg/mL (≈ 11.6 µM) | 3.38 µg/mL (≈ 7.29 µM) | 2.48 µg/mL (≈ 5.35 µM) | 0.48 µg/mL (≈ 1.04 µM) | 4.86 µg/mL (≈ 10.5 µM) | 0% | 33.33% | – | 66.67% | 0% | –
COc1ccc2nc(N(CCCN(C)C)C(=O)CCCSc3ccccc3)sc2c1 | 4.06 µg/mL (≈ 9.16 µM) | 3.35 µg/mL (≈ 7.55 µM) | 2.53 µg/mL (≈ 5.71 µM) | 0.455 µg/mL (≈ 1.03 µM) | 4.66 µg/mL (≈ 10.5 µM) | 0% | 0% | – | 0% | 12.34% | –
CC(C)(C)c1ccc(-c2csc(NC(=O)c3ccc4ncsc4c3)n2)cc1 | 7.77 µg/mL (≈ 19.7 µM) | 2.77 µg/mL (≈ 7.04 µM) | 0.891 µg/mL (≈ 2.26 µM) | 3.46 µg/mL (≈ 8.8 µM) | 4.24 µg/mL (≈ 10.8 µM) | 0% | 50% | – | 0% | 33.3% | –
CCN1CCc2c(sc(NC(=O)c3ccccc3)c2-c2nc3ccccc3s2)C1 | 3.75 µg/mL (≈ 8.94 µM) | 2.17 µg/mL (≈ 5.17 µM) | 0.514 µg/mL (≈ 1.23 µM) | 1.22 µg/mL (≈ 2.91 µM) | 4.43 µg/mL (≈ 10.6 µM) | 25% | 0% | – | 0% | 0% | –
c1ccc2c(CCNc3[nH]cnc4ncnc3-4)c[nH]c2c1 | 1.91 µg/mL (≈ 6.87 µM) | > 8.35 µg/mL | 0.588 µg/mL (≈ 2.11 µM) | > 8.35 µg/mL | > 8.35 µg/mL | 0% | 0% | – | 0% | 13.4% | –
CCCC(=O)Nc1nnc(-c2ccc(C)cc2)s1 | > 7.84 µg/mL | > 7.84 µg/mL | > 7.84 µg/mL | > 7.84 µg/mL | > 7.84 µg/mL | 0% | 0% | – | 100% | 0% | –
CN1CCc2c(OCC(=O)N3N=C(c4cccs4)CC3c3ccc(F)cc3)cccc2C1=O (stereo not given) | > 13.9 µg/mL | 7.38 µg/mL (≈ 15.9 µM) | 2.3 µg/mL (≈ 4.96 µM) | 4.45 µg/mL (≈ 9.6 µM) | 0.947 µg/mL (≈ 2.04 µM) | 0% | 90% | – | 0% | 0% | –
COc1ccc(CC(=O)NCCS(=O)(=O)N2CCN(c3ncccn3)CC2)cc1OC | > 13.5 µg/mL | > 13.5 µg/mL | > 13.5 µg/mL | > 13.5 µg/mL | 0.437 µg/mL (≈ 0.972 µM) | 33.3% | 0% | – | 0% | – | 0%
COc1cccc2c1CCN(Cc1ccc(Cl)cc1)C2=O | > 9.05 µg/mL | > 9.05 µg/mL | 2.48 µg/mL (≈ 8.23 µM) | > 9.05 µg/mL | > 9.05 µg/mL | 0% | 100% | 3.54 µM | – | 40% | –
